Test results taken from ChEMBL document CHEMBL3997779, “Rhodamine B conjugates of triterpenoic acids are cytotoxic mitocans even at nanomolar concentrations” (Eur J Med Chem, 2017).
Active and inactive are the calls of the source.

Assays:
A2780 [1] = assay: Cytotoxicity against human A2780 cells after 96 hrs by SRB assay; assay type: functional, cell-based; conditions: A2780, 96 h
Summary of the method: (§1)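 EC50 from sulforhodamine B assay after 96 h exposure. Each value is averaged from three independent experiments, each run in triplicate, with 95% confidence interval. Assay cut-off 30 µM.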

A549 = assay: Cytotoxicity against human A549 cells after 96 hrs by SRB assay; assay type: functional, cell-based; conditions: A549, 96 h; summary of the method: as §1
NIH3T3 = assay: Cytotoxicity against mouse NIH/3T3 cells after 96 hrs by SRB assay; assay type: cell-based; conditions: NIH3T3, 96 h; summary of the method: as §1
HT-29 = assay: Cytotoxicity against human HT-29 cells after 96 hrs by SRB assay; assay type: functional, cell-based; conditions: HT-29, 96 h; summary of the method: as §1
MCF7 = assay: Cytotoxicity against human MCF7 cells after 96 hrs by SRB assay; assay type: functional, cell-based; conditions: MCF7, 96 h; summary of the method: as §1
518A2 = assay: Cytotoxicity against human 518A2 cells after 96 hrs by SRB assay; assay type: functional, cell-based; conditions: 518A2, 96 h; summary of the method: as §1
8505C = assay: Cytotoxicity against human 8505C cells after 96 hrs by SRB assay; assay type: functional, cell-based; summary of the method: as §1
A2780 [2] = assay: Induction of apoptosis in human A2780 cells at 0.1 to 0.4 uM after 24 hrs by annexin V/propidium iodide staining-based flow cytometric method relative to control; assay type: functional, cell-based
Summary of the method: (§2)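 A2780 cells treated at 0.1 µM, and at up to 0.4 µM, compared with untreated control. Stained with annexin V/propidium iodide and quantified by FACS.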

[3] = Selectivity factor, ratio of EC50 for mouse NIH/3T3 cells to EC50 for human A2780 cells
[4] = Drug uptake in mitochondria of human A2780 cells at 0.1 uM after 24 hrs by fluorescence and light microscopy; assay type: ADME
Summary of the method: (§3)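 Approx. 800,000 A2780 cells grown 24 h in 25 cm² flasks. Medium then replaced with compound-containing medium at 0.1 µM, or blank medium as control, for 24 h. Cells collected, centrifuged at 1200 rpm and 4 °C, and washed in PBS. Live cells stained with Hoechst 33342 (DNA) and rhodamine 123 (mitochondria), then imaged by fluorescence and light microscopy.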

A2780 [5] = assay: Induction of morphological changes in human A2780 cells at 0.1 uM after 24 hrs by rhodamine 123/Hoechst 33342 staining-based fluorescence microscopic method; assay type: functional, cell-based; summary of the method: as §3
A2780 [6] = assay: Induction of necrosis in human A2780 cells at 0.1 uM after 24 hrs by annexin V/propidium iodide staining-based flow cytometric method relative to control; assay type: functional, cell-based; summary of the method: as §2

Structure (SMILES) | EC50 (A2780 [1]) | EC50 (A549) | EC50 (NIH3T3) | EC50 (HT-29) | EC50 (MCF7) | EC50 (518A2) | EC50 (8505C) | Activity (A2780 [2]) | Ratio EC50 [3] | Drug uptake [4] | Activity (A2780 [5]) | Activity (A2780 [6])
CC(=O)O[C@@H]1C[C@]2(C)[C@H]3CC=C4[C@@H]5CC(C)(C)CC[C@]5(C(=O)N5CCNCC5)CC[C@@]4(C)[C@]3(C)CC[C@H]2C(C)(C)[C@H]1OC(C)=O | 1.9 µM | 1.5 µM | 3.2 µM | 1.6 µM | 1 µM | – | – | – | – | – | – | –
CC1(C)[C@@H](O)CC[C@]2(C)[C@H]3C(=O)C=C4[C@@H]5C[C@@](C)(C(=O)O)CC[C@]5(C)CC[C@@]4(C)[C@]3(C)CC[C@@H]12 [ENOXOLONE] | > 30 µM | > 30 µM | 18.7 µM | > 30 µM | > 30 µM | > 30 µM | > 30 µM | – | – | – | – | –
CC(=O)O[C@H]1CC[C@]2(C)[C@H]3C(=O)C=C4[C@@H]5C[C@@](C)(C(=O)N6CCNCC6)CC[C@]5(C)CC[C@@]4(C)[C@]3(C)CC[C@H]2C1(C)C | 8.2 µM | 10.5 µM | 8.7 µM | 4.5 µM | 8.4 µM | 9.4 µM | 10 µM | – | – | – | – | –
CCN(CC)c1ccc2c(-c3ccccc3C(=O)N3CCN(C(=O)[C@]45CC[C@@H](C)[C@H](C)[C@H]4C4=CC[C@@H]6[C@@]7(C)CC[C@H](OC(C)=O)C(C)(C)[C@@H]7CC[C@@]6(C)[C@]4(C)CC5)CC3)c3ccc(=[N+](CC)CC)cc-3oc2c1 | 0.038 µM | 0.14 µM | 0.137 µM | 0.083 µM | 0.075 µM | 0.047 µM | 0.047 µM | – | – | – | – | –
CC(=O)O[C@H]1CC[C@]2(C)[C@H]3CC=C4[C@@H]5[C@@H](C)[C@H](C)CC[C@]5(C(=O)N5CCNCC5)CC[C@@]4(C)[C@]3(C)CC[C@H]2C1(C)C | 2.1 µM | 3.2 µM | 2.1 µM | 1.9 µM | 2 µM | 2.6 µM | 3.5 µM | – | – | – | – | –
CCN(CC)c1ccc2c(-c3ccccc3C(=O)O)c3ccc(=[N+](CC)CC)cc-3oc2c1 [RHODAMINE] | > 30 µM | > 30 µM | > 30 µM | > 30 µM | > 30 µM | > 30 µM | > 30 µM | – | – | – | – | –
CCN(CC)c1ccc2c(-c3ccccc3C(=O)N3CCN(C(=O)[C@]45CCC(C)(C)C[C@H]4C4=CC[C@@H]6[C@@]7(C)C[C@@H](OC(C)=O)[C@H](OC(C)=O)C(C)(C)[C@@H]7CC[C@@]6(C)[C@]4(C)CC5)CC3)c3ccc(=[N+](CC)CC)cc-3oc2c1.[Cl-] | 0.007 µM | 0.186 µM | 0.334 µM | 0.057 µM | 0.028 µM | 0.011 µM | – | inactive | 50 | Active | inactive | Active
CC(=O)[C@@H]1CC[C@]2(C(=O)O)CC[C@]3(C)[C@H](CC[C@@H]4[C@@]5(C)CC[C@H](O)C(C)(C)[C@@H]5CC[C@]43C)[C@@H]12 [PLATANIC ACID] | > 30 µM | > 30 µM | – | > 30 µM | > 30 µM | > 30 µM | > 30 µM | – | – | – | – | –
CC1(C)CC[C@]2(C(=O)O)CC[C@]3(C)C(=CC[C@@H]4[C@@]5(C)C[C@@H](O)[C@H](O)C(C)(C)[C@@H]5CC[C@]43C)[C@@H]2C1 [MASLINIC ACID] | 19.5 µM | 23.4 µM | 21.1 µM | 28.8 µM | > 30 µM | 13.7 µM | 17 µM | – | – | – | – | –
C=C(C)[C@@H]1CC[C@]2(C(=O)N3CCNCC3)CC[C@]3(C)[C@H](CC[C@@H]4[C@@]5(C)CC[C@H](OC(C)=O)C(C)(C)[C@@H]5CC[C@]43C)[C@@H]12 | 1.9 µM | 2.2 µM | 0.9 µM | 1 µM | 1.4 µM | 1.5 µM | 2.2 µM | – | – | – | – | –
C[C@H]1[C@H](C)CC[C@]2(C(=O)O)CC[C@]3(C)C(=CC[C@@H]4[C@@]5(C)CC[C@H](O)C(C)(C)[C@@H]5CC[C@]43C)[C@H]12 [URSOLIC ACID] | – | – | 18.7 µM | – | – | 14.7 µM | – | – | – | – | – | –
CC(=O)O[C@H]1CC[C@]2(C)[C@H]3CC=C4[C@@H]5CC(C)(C)CC[C@]5(C(=O)N5CCNCC5)CC[C@@]4(C)[C@]3(C)CC[C@H]2C1(C)C | 1.7 µM | 2.3 µM | 1.7 µM | 1.3 µM | 1.7 µM | 2.7 µM | 3.8 µM | – | – | – | – | –
CCN(CC)c1ccc2c(-c3ccccc3C(=O)N3CCN(C(=O)[C@]45CCC(C)(C)C[C@H]4C4=CC[C@@H]6[C@@]7(C)CC[C@H](OC(C)=O)C(C)(C)[C@@H]7CC[C@@]6(C)[C@]4(C)CC5)CC3)c3ccc(=[N+](CC)CC)cc-3oc2c1 | 0.032 µM | 0.12 µM | 0.137 µM | 0.091 µM | 0.062 µM | 0.043 µM | 0.045 µM | – | – | – | – | –
CC(=O)O[C@H]1CC[C@]2(C)[C@H]3CC[C@@H]4[C@H]5[C@H](C(C)=O)CC[C@]5(C(=O)N5CCNCC5)CC[C@@]4(C)[C@]3(C)CC[C@H]2C1(C)C | 3.1 µM | 3.9 µM | 0.7 µM | 2.4 µM | 2.8 µM | 2.7 µM | 3.7 µM | – | – | – | – | –
CC1(C)CC[C@]2(C(=O)O)CC[C@]3(C)C(=CC[C@@H]4[C@@]5(C)CC[C@H](O)C(C)(C)[C@@H]5CC[C@]43C)[C@@H]2C1 [OLEANOLIC_ACID] | – | > 30 µM | > 30 µM | > 30 µM | > 30 µM | > 30 µM | > 30 µM | – | – | – | – | –
C=C(C)[C@@H]1CC[C@]2(C(=O)N3CCN(C(=O)c4ccccc4-c4c5ccc(=[N+](CC)CC)cc-5oc5cc(N(CC)CC)ccc45)CC3)CC[C@]3(C)[C@H](CC[C@@H]4[C@@]5(C)CC[C@H](OC(C)=O)C(C)(C)[C@@H]5CC[C@]43C)[C@@H]12 | 0.05 µM | 0.176 µM | 0.208 µM | 0.151 µM | 0.081 µM | 0.046 µM | 0.062 µM | – | – | – | – | –
C=C(C)[C@@H]1CC[C@]2(C(=O)O)CC[C@]3(C)[C@H](CC[C@@H]4[C@@]5(C)CC[C@H](O)C(C)(C)[C@@H]5CC[C@]43C)[C@@H]12 [BETULINIC ACID] | – | – | 16.1 µM | – | – | 9.4 µM | – | – | – | – | – | –
CCN(CC)c1ccc2c(-c3ccccc3C(=O)N3CCN(C(=O)[C@]45CC[C@@H](C(C)=O)[C@@H]4[C@H]4CC[C@@H]6[C@@]7(C)CC[C@H](OC(C)=O)C(C)(C)[C@@H]7CC[C@@]6(C)[C@]4(C)CC5)CC3)c3ccc(=[N+](CC)CC)cc-3oc2c1 | 0.036 µM | 0.131 µM | 0.171 µM | 0.099 µM | 0.07 µM | 0.1 µM | 0.145 µM | – | – | – | – | –
